# Key:
# [1] = target: T1, GABA-A receptor; alpha-3/beta-3/gamma-2 (Homo sapiens, UniProt P18507+P28472+P34903); test: Modulation of recombinant human GABA alpha3beta3gamma2 receptor expressed in HEK293 cells assessed as change in GABA-induced current at -80 mV holding potential preincubated for 3 mins followed by co-administration of GABA by electrophysiology method; assay type: cell-based
# T1 sequence (P18507 whole entry): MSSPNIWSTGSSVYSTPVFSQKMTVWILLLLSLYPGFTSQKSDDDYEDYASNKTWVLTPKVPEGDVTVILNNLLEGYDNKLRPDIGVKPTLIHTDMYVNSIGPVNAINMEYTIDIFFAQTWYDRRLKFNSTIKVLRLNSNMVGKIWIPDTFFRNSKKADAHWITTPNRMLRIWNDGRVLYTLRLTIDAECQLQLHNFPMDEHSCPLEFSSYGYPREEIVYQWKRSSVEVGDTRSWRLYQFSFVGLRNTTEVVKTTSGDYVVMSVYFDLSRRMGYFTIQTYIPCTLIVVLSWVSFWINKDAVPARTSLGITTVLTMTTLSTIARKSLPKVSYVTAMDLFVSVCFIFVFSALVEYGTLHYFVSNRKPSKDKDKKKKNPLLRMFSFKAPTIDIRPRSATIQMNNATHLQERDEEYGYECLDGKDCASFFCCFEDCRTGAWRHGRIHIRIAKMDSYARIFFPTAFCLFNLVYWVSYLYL
# T1 sequence (P28472 whole entry): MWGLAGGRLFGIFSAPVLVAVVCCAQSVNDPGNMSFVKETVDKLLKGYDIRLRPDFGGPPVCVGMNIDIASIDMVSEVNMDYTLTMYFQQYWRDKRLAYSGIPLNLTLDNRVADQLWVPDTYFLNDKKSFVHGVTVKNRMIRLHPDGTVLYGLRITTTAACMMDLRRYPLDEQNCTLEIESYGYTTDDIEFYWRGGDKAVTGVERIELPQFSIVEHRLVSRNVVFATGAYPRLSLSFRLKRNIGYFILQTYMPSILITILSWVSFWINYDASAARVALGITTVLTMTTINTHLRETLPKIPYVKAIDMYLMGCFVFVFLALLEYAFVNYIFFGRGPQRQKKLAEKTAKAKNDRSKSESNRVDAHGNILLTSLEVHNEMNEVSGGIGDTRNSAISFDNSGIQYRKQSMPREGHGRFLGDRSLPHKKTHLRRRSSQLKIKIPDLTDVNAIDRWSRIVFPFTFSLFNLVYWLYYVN
# T1 sequence (P34903 whole entry): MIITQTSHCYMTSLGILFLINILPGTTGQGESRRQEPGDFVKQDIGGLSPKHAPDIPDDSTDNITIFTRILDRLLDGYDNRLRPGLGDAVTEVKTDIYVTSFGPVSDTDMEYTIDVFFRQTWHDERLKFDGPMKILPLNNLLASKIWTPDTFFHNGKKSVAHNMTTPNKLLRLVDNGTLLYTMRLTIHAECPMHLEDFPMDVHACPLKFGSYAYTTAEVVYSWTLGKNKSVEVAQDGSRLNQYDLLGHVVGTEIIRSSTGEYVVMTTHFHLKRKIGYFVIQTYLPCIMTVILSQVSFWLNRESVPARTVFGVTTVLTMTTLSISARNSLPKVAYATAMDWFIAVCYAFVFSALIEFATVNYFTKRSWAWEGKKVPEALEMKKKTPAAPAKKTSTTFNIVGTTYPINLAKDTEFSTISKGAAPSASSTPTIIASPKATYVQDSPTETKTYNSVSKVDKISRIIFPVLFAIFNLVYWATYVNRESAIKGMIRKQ
# [2] = Cmax in femoral artery/vein cannulated Sprague-Dawley rat at 10 mg/kg, ip administered […] as single dose by LC-MS/MS analysis; assay type: ADME, organism-based; design: dose 10 mg/kg, route intraperitoneal; settings: in vivo
# Method in brief: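 Male Sprague-Dawley rats (n = 3 per time point) were dosed 1 mg/kg i.v. or 10 mg/kg i.p. Plasma concentrations were measured at set time points. Clearance, Vdss and T½ came from the i.v. arm, and AUC, Cmax and Tmax from the i.p. arm.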
smiles,measurement,setting,value
C#Cc1ccc2c(c1)C(c1ccccn1)=NCc1c(-c3cnco3)ncn1-2,EC50,[1],205 nM
same,Cmax,[2],3.09 µM

# — ChEMBL document CHEMBL4041524, “Synthesis and Characterization of a Novel γ-Aminobutyric Acid Type A (GABAA) Receptor Ligand That Combines Outstanding Metabolic Stability, Pharmacokinetics, and Anxiolytic Efficacy” (J Med Chem, 2016)
